Test results from ChEMBL document CHEMBL3351619 (J Med Chem, 2014).
Calls of active or inactive are those of the source. No cut-off for these calls is given here.

Key:
[1] = biological target: T1, 5-hydroxytryptamine receptor 7 (Homo sapiens, UniProt P34969); assay: Displacement of [3H]LSD from human 5-HT7 expressed in HEK-293 cells after 120 mins by scintillation spectrometry; format: cell-based, HEK293
In short: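 Competition binding on membranes of CHO-K1 or HEK-293 cells transfected with human 5-HT7 receptor, radioligand [3H]LSD; 5-CT as reference. Two to four experiments, each in triplicate; Ki reported as mean.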

[2] = biological target: T2, 5-hydroxytryptamine receptor 1A (Homo sapiens, UniProt P08908); assay: Displacement of [3H]-8-OH-DPAT from human 5-HT1A expressed in CHO-K1 cells after 120 mins by scintillation spectrometry; format: cell-based
T2 sequence (P08908 whole entry): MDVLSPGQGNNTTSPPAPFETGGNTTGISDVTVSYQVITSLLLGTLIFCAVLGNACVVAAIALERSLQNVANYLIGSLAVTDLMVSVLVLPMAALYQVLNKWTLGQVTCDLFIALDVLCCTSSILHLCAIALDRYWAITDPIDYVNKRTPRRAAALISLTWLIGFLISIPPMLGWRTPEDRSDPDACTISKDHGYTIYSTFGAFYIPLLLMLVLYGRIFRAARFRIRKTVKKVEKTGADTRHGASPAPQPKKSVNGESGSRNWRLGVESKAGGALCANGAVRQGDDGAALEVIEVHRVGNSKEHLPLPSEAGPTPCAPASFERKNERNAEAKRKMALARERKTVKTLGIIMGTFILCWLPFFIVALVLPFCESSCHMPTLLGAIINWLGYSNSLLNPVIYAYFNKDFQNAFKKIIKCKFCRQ
In short: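 Competitive radioligand binding on membranes from transfected cells expressing human 5-HT1A receptor, with [3H]-8-OH-DPAT as the radioligand. Affinity is given as Ki, the mean of two to four experiments, each run in triplicate.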

[3] = biological target: T1, 5-hydroxytryptamine receptor 7; assay: Antagonist activity at human 5-HT7 expressed in HEK-293 cells assessed as inhibition in serotonin-induced increase in cAMP level after 45 mins by HTRF assay; format: functional, cell-based, HEK293
In short: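 From the concentration–response curve, maximal inhibition (Imax) and IC50 were read, and the dissociation constant KB was calculated.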

[4] = biological target: T1, 5-hydroxytryptamine receptor 7; assay: Agonist activity at human 5-HT7 expressed in HEK-293 cells assessed as increase in cAMP level after 45 mins by HTRF assay; format: functional, cell-based, HEK293
Mus musculus [5] = assay: Inhibition of 8-OH-DPAT-induced hypothermia in C57BL/6J mouse assessed as reduction in core body temperature at 1 mg/kg, ip administered 30 mins prior challenge as single dose; format: functional, organism-based; set-up: dose 1 mg/kg
In short: (§1)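 C57BL/6J mice (male and female, 8−12 weeks), single ip doses in 0.9% saline vehicle, start 9:00 h. Rectal probe core temperature taken at baseline just before injection, at 15 and 30 min, then every 30 min to 2 h. For antagonism, test drug given 30 min before 8-OH-DPAT (0.3 mg/kg ip).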

Mus musculus [6] = assay: Effect on core body temperature in C57BL/6J mouse at 0.3 to 1 mg/kg, ip administered as single dose; format: functional, organism-based; in short: as §1
Mus musculus [7] = assay: Antidepressant activity in C57BL/6J mouse assessed as decrease in the immobility at 1 mg/kg, ip administered as single dose measured for last 4 mins of test by tail suspension method relative to vehicle-treated control; format: functional, organism-based; set-up: dose 1 mg/kg
Mus musculus [8] = assay: Antidepressant activity in C57BL/6J mouse assessed as decrease in the immobility at 10 mg/kg, ip administered as single dose measured for last 4 mins of test by tail suspension method relative to vehicle-treated control; format: functional, organism-based; set-up: dose 10 mg/kg
Mus musculus [9] = assay: Antidepressant activity in C57BL/6J mouse assessed as decrease in the immobility at 1 mg/kg, ip administered as single dose measured for last 4 mins of test by forced swim test relative to vehicle-treated control; format: functional, organism-based; set-up: dose 1 mg/kg
In short: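 Male and female C57BL/6J mice, 8−12 weeks, group housed; single ip injection, 0.9% saline vehicle; start 9:00 h. Mouse placed 6 min in clear cylinder (16 cm diameter, 25 cm high) holding 10 cm of 25 °C water, replaced between animals; trained observer scored immobility (no movement beyond keeping head above surface) over last 4 min. N = 7−9/group; Student's two-tailed unpaired t test.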

[10] = biological target: Sodium-dependent serotonin transporter (Homo sapiens) (UniProt P31645); assay: Displacement of [3H]imipramine from 5-HT transporter (unknown origin) at 1 uM after 60 mins
Chain of Sodium-dependent serotonin transporter (Homo sapiens) (P31645 whole entry, looked up): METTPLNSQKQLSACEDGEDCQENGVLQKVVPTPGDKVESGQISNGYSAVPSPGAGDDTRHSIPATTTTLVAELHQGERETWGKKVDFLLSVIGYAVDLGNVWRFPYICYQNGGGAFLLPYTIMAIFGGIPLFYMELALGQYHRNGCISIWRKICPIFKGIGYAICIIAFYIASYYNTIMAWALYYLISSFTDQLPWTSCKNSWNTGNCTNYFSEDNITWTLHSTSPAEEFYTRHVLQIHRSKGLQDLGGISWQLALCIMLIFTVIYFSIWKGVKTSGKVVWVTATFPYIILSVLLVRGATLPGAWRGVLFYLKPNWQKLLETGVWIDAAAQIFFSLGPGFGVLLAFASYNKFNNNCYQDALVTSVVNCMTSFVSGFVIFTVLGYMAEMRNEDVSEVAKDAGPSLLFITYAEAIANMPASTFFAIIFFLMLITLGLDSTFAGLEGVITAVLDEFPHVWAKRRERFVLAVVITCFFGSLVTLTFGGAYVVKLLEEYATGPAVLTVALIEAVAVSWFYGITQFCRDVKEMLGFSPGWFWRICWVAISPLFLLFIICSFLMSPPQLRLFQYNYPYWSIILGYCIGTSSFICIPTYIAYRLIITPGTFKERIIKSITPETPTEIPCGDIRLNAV
In short: (§2)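 Single test concentration of 1 μM; percent displacement of the respective radioligand binding at each target.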

[11] = biological target: 5-hydroxytryptamine receptor 2A (Homo sapiens) (UniProt P28223); assay: Displacement of [3H]ketanserin from 5-HT2A (unknown origin) at 1 uM after 60 mins; in short: as §2
Chain of 5-hydroxytryptamine receptor 2A (Homo sapiens) (P28223 whole entry): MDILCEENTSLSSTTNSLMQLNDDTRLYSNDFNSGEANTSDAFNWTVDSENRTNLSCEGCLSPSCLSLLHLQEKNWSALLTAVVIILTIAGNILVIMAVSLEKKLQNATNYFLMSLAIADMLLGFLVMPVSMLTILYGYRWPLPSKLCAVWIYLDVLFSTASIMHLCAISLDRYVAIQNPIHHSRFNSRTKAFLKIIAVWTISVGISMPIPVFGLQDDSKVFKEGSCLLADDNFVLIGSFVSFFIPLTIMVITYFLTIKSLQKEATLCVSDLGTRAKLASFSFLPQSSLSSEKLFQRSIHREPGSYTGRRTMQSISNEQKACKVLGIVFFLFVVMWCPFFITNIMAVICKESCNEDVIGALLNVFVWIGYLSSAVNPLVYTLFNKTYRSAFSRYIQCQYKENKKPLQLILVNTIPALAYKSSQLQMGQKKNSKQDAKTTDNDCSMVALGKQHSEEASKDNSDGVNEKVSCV

[12] = biological target: Melatonin receptor (Homo sapiens) (UniProt P48039+P49286); assay: Displacement of [125I]-2-iodomelatonin from MT1 (unknown origin) at 1 uM after 60 mins; format: protein assay; in short: as §2
[13] = biological target: T3, Corticotropin-releasing factor receptor 1 (Homo sapiens) (UniProt P34998); assay: Displacement of [125I]sauvagine from CRF1 (unknown origin) at 1 uM after 120 mins; in short: as §2
T3 sequence (whole entry): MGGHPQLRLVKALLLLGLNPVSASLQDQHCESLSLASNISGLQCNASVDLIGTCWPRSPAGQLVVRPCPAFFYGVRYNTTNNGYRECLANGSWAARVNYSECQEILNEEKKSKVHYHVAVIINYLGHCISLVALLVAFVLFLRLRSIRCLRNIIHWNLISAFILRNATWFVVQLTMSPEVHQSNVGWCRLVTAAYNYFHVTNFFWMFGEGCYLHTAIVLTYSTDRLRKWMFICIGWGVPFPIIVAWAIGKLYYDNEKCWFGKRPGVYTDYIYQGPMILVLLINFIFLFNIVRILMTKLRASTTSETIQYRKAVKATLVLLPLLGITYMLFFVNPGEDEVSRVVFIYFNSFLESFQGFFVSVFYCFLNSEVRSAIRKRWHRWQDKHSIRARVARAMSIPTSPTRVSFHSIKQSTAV

T1 sequence (P34969 whole entry): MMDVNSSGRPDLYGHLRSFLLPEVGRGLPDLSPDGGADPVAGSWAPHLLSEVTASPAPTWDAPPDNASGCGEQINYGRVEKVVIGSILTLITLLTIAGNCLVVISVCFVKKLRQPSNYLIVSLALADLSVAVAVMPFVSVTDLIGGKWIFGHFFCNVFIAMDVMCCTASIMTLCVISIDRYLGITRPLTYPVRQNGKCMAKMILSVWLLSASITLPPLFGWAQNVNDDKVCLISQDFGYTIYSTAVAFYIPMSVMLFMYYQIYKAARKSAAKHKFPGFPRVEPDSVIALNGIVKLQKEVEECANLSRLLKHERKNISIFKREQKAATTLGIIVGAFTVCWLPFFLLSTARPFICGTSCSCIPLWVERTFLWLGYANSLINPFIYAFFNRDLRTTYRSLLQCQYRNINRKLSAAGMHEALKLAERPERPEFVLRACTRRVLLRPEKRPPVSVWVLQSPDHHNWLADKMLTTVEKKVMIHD

Compound	Ki [1]	Ki [2]	IC50 [3]	other results
O=C1Cc2ccccc2N1CCCCN1CC[C@H]2CCCC[C@@H]2C1 (racemic)	29 nM	470 nM		
CN1C[C@@H](NS(=O)(=O)N(C)C)C[C@@H]2c3cccc4c3c(cn4C)C[C@H]21 [MESULERGINE]			290 nM	
O=C1Cc2ccccc2N1CCCCCCCN1CCc2ccccc2C1	36 nM	> 1000 nM		
O=C1Cc2ccccc2N1CCCCCN1CC[C@H]2CCCC[C@@H]2C1 (racemic)	41 nM	491 nM		
O=C1Cc2ccccc2N1CCCCCCCN1CC[C@H]2CCCC[C@@H]2C1 (racemic)	62 nM	> 1000 nM		
O=C1Cc2ccccc2N1CCCCCN1CCc2ccccc2C1	28 nM	523 nM		
O=C1Cc2ccccc2N1CC/C=C/CCN1CC[C@H]2CCCC[C@@H]2C1 (racemic)	2.7 nM	> 1000 nM	2300 nM	EC50 [4]: 60 nM
O=C1Cc2ccccc2N1CCCCCCN1CCc2ccccc2C1	24 nM	576 nM		
O=C1Cc2ccccc2N1CC/C=C/CCN1CCc2ccccc2C1	0.7 nM	> 1000 nM	2200 nM	EC50 [4]: 230 nM; inhibition (Mus musculus [5]): Active; Activity (Mus musculus [6]): inactive; Activity (Mus musculus [7]): Active; Activity (Mus musculus [8]): inactive; Activity (Mus musculus [9]): Active; inhibition [10]: 14%; inhibition [11]: 15%; inhibition [12]: -4%; inhibition [13]: -10%
